The source of these data is ChEMBL document CHEMBL1166005, “Discovery of tetrahydro-beta-carbolines as inhibitors of the mitotic kinesin KSP” (Bioorg Med Chem, 2010).

One assay relates to A549. Briefly: Antiproliferative activity against human A549 cells after 48 hrs by SRB assay. Particulars: A549, 48 h. For orientation: Sulforhodamine B stains cellular protein and so reports cell mass.
In assay [1] the target is T1, Kinesin-like protein KIF11 (Homo sapiens, UniProt P52732).
T1 sequence (P52732 whole entry): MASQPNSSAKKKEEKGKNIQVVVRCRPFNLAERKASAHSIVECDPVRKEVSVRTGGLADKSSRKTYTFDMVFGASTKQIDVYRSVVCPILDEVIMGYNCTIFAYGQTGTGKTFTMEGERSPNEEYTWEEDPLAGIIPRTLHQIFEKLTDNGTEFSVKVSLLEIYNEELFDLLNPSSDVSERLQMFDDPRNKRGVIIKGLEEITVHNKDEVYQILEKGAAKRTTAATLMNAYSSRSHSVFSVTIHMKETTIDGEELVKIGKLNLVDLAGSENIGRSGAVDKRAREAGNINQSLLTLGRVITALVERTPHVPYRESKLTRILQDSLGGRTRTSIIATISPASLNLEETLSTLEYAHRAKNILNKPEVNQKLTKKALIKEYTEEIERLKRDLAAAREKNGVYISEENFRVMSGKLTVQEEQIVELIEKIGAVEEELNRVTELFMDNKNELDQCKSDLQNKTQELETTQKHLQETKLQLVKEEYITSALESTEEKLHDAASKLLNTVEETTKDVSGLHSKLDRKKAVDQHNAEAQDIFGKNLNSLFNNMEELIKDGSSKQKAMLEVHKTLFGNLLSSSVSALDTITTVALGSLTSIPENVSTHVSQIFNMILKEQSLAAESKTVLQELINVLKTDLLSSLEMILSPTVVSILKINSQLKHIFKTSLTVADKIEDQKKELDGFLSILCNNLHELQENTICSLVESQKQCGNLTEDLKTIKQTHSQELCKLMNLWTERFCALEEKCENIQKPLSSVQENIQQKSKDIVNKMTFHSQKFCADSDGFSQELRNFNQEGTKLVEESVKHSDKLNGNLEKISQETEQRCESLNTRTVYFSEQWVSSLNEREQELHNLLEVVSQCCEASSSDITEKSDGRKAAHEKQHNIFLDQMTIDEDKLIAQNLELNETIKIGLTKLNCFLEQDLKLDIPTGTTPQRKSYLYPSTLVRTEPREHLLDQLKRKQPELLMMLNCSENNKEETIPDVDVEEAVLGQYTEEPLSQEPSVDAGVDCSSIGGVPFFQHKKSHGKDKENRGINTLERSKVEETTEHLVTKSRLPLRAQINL
Briefly: Inhibition of human Eg5 expressed in Escherichia coli assessed as microtubule-activated ATPase activity by spectrophotometry. A digest of the protocol:
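Eg5 residues 2-386 expressed from pET28a in E. coli (0.5 mM IPTG, 20 h at 20 °C), purified on SP-Sepharose then Mono-Q, and dialyzed into PIPES pH 7.5 ATPase buffer. Assay contained 20 mM PIPES pH 7.5, 5.0 mM MgCl2, 1 mM EGTA, paclitaxel-stabilized MTs, ATP and 2% DMSO. Started with ATP, 37 °C for 30 min; Pi detected by malachite green with citrate stop, A610. No-enzyme and no-MT backgrounds subtracted; means of ≥3 experiments.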

Another assay concerns HT-29. Briefly: Antiproliferative activity against human HT-29 cells after 48 hrs by SRB assay. The conditions noted are these: HT-29, 48 h.
The next assay concerns AGS. In words: Antiproliferative activity against human AGS cells after 48 hrs by SRB assay.
The test system of a further assay is HepG2. In words: Antiproliferative activity against human HepG2 cells after 48 hrs by SRB assay. Particulars: HepG2, 48 h.
The next assay deals with PC-3. Briefly: Antiproliferative activity against human PC3 cells after 48 hrs by SRB assay. The conditions noted are these: PC-3, 48 h.

By IC50 is commonly meant the concentration that gives 50% inhibition. In the case of `CC(N)C(=O)N1CCc2c([nH]c3ccc(Cl)cc23)C1c1cccc(O)c1` (stereo not given), the concentration for half-maximal inhibition (IC50) in the assay on A549 was 5.65 µM; in assay [1] it was 0.483 µM.
For `Cc1ccc2[nH]c3c(c2c1)CCN(CCN)C3c1cccc(O)c1` (racemic) the same measures were 7.79 µM and 0.237 µM.
Regarding `NCCC(=O)N1CCc2c([nH]c3c(Cl)cccc23)C1c1cccc(O)c1` (racemic), the IC50 with HT-29 turned out to be 5.75 µM; in the assay on A549 it was 0.94 µM; in the assay with AGS, 1.31 µM; with HepG2, 7.47 µM; in assay [1], 0.04 µM; with PC-3, 1.28 µM.
For the compound `NCCNC(=O)C1Cc2c([nH]c3ccccc23)C(c2cccc(O)c2)N1` (racemic), the IC50 with A549 was above 10 µM; in assay [1], 0.065 µM.
`Cc1ccc2[nH]c3c(c2c1)CCN(C(=O)c1ccc(N)cc1)C3c1cccc(O)c1` (racemic): the IC50 with HT-29 was 7.47 µM; in the assay with A549, 7.93 µM; in the assay on AGS, 8.86 µM; with HepG2 it was above 10 µM; in assay [1], 0.05 µM; in the assay on PC-3, above 10 µM.
Turning to `Cc1ccc2[nH]c3c(c2c1)CCN(CCCN)C3c1cccc(O)c1` (racemic), the values for the IC50 (in the assay on A549; in assay [1]) were 6.86 µM and 0.083 µM, respectively.
For `Cc1ccc2[nH]c3c(c2c1)CCN(CCCCN)C3c1cccc(O)c1` (racemic) the same measures were 9.19 µM and 0.454 µM.
Turning to `NCCCN1CCc2c([nH]c3ccc(Cl)cc23)C1c1cccc(O)c1` (racemic), the results for the IC50 (with A549; in assay [1]) were 6.73 µM and 0.204 µM, respectively.
For `NCCN1CCc2c([nH]c3ccc(Cl)cc23)C1c1cccc(O)c1` (racemic), the IC50 in the assay with A549 was 8.7 µM; in assay [1], 0.007 µM.
Take `CCCC(=O)N1CCc2c([nH]c3ccc(Cl)cc23)C1c1c[nH]c2ccccc12` (racemic): the IC50 in the assay with HT-29 was determined as 5.86 µM; in the assay on A549, 9.11 µM; with AGS, 7.06 µM; in the assay with HepG2, 7.64 µM; in assay [1], 0.163 µM; in the assay on PC-3 it was 7.29 µM.
With `Cc1ccc2[nH]c3c(c2c1)CCN(C)C3c1cccc(O)c1` (racemic), the IC50 with A549 is 8.73 µM; in assay [1], 0.462 µM.
For `Cc1ccc2[nH]c3c(c2c1)CCN(Cc1ccccc1)C3c1cccc(O)c1` (racemic), the IC50 in the assay on A549 is 6.86 µM; in assay [1], 12.4 µM.
For `CCCC(=O)N1CCc2c([nH]c3ccc(C)cc23)C1c1c[nH]c2ccccc12` (racemic), the IC50 in the assay on A549 is above 10 µM; in assay [1] it was below 0.001 µM.
For `CN1CCc2c([nH]c3ccc(Cl)cc23)C1c1cccc(O)c1` (racemic), the IC50 with HT-29 is 7.4 µM; with A549, 1.38 µM; in the assay on AGS, 0.75 µM; with HepG2, above 10 µM; in assay [1], 0.664 µM; in the assay with PC-3, above 10 µM.
On to `CCCN1CCc2c([nH]c3ccc(Cl)cc23)C1c1cccc(O)c1` (racemic), for which the IC50 in the assay on A549 worked out at 1.55 µM; in assay [1] it was 0.169 µM.
The matching figures for `Oc1cccc(C2c3[nH]c4ccc(Cl)cc4c3CCN2Cc2ccccc2)c1` (racemic): 5.7 µM and 0.71 µM.
In the case of `CCOC(=O)C1Cc2c([nH]c3ccccc23)C(c2cccc(O)c2)N1C(C)=O` (racemic), the figures for the IC50 (in the assay on A549; in assay [1]) were above 10 µM and 0.724 µM, respectively.
`CCOC(=O)C1Cc2c([nH]c3ccccc23)C(c2cccc(O)c2)N1C(=O)CC` (racemic): the IC50 in the assay with A549 was above 10 µM; in assay [1], 0.075 µM.
For `CC(=O)N1CCc2c([nH]c3ccc(C)cc23)C1c1c[nH]c2ccccc12` (racemic) the same measures were above 10 µM and 0.051 µM.
On to `Nc1ccc(C(=O)N2CCc3c([nH]c4ccc(Cl)cc34)C2c2cccc(O)c2)cc1` (racemic), for which the IC50 in the assay on HT-29 was determined as 6.3 µM; with A549, 6.66 µM; in the assay with AGS, 6.07 µM; in the assay on HepG2, 8.52 µM; in assay [1] it was 0.076 µM; in the assay with PC-3, 7.3 µM.
In the case of `NCCC(=O)N1CCc2c([nH]c3ccc(Cl)cc23)C1c1c[nH]c2ccccc12` (racemic), the IC50 in the assay with HT-29 was 6.28 µM; in the assay with A549, 1.79 µM; with AGS it was 6.16 µM; with HepG2, above 10 µM; in assay [1], 0.043 µM; with PC-3 it was 1.55 µM.
As for `CCCC(=O)N1C(C(=O)O)Cc2c([nH]c3ccccc23)C1c1cccc(O)c1` (racemic), the IC50 was above 10 µM with A549 and 3.45 µM in assay [1].
For `Cc1ccc2[nH]c3c(c2c1)CCN(C(=O)C(C)C)C3c1c[nH]c2ccccc12` (racemic) the same measures were above 10 µM and 0.216 µM.
For `CCCC(=O)N1C(C(=O)OCC)Cc2c([nH]c3ccccc23)C1c1cccc(O)c1` (racemic) the same measures were above 10 µM and 0.224 µM.
The matching figures for `CCC(=O)N1C(C(=O)O)Cc2c([nH]c3ccccc23)C1c1cccc(O)c1` (racemic): above 10 µM and 0.118 µM.
For `O=C(NCCO)C1Cc2c([nH]c3ccccc23)C(c2cccc(O)c2)N1` (racemic), the IC50 in the assay with A549 is above 10 µM; in assay [1], 0.29 µM.
The matching figures for `NCCCCN1CCc2c([nH]c3ccc(Cl)cc23)C1c1cccc(O)c1` (racemic): 9.06 µM and 0.347 µM.
In the case of `CCOC(=O)C1Cc2c([nH]c3ccccc23)C(c2cccc(O)c2)N1C(=O)C(C)C` (racemic), the IC50 in the assay on A549 was above 10 µM; in assay [1], 0.38 µM.
`CC(C)Oc1cccc(C2c3[nH]c4ccc(Cl)cc4c3CCN2CCN)c1` (racemic): the IC50 in the assay on HT-29 was 7.44 µM; in the assay on A549 it was 8.7 µM; in the assay with AGS, 8.39 µM; with HepG2 it was above 10 µM; in the assay on PC-3, above 10 µM.
Consider `CC(=O)N1CCc2c([nH]c3ccc(Cl)cc23)C1c1c[nH]c2ccccc12` (racemic), for which the IC50 was determined as 9.8 µM with A549 and 0.337 µM in assay [1].
On to `CC(C)C(=O)N1CCc2c([nH]c3ccc(Cl)cc23)C1c1c[nH]c2ccccc12` (racemic), for which the IC50 worked out at 6.83 µM in the assay on A549 and 1.7 µM in assay [1].
Take `CCC(c1nc2cc(Cl)ccc2c(=O)n1Cc1ccccc1)N(CCCN(C)C)C(=O)c1ccc(Br)cc1` (stereo not given) [CK0106023]: the IC50 with HT-29 is 3.33 µM; in the assay with A549, 7.02 µM; with AGS, 5.1 µM; in the assay on HepG2, above 10 µM; in assay [1], 0.049 µM; in the assay with PC-3, above 10 µM.
